# Measurements taken from ChEMBL document CHEMBL4513216, “Probing the Open Global Health Chemical Diversity Library for Multistage-Active Starting Points for Next-Generation Antimalarials” (ACS Infect Dis, 2020).
# Experiment: Toxicity liver stage against HepG2, at 10uM
# Format: cell-based
# Parameters: test concentration 10 uM, cell line HepG2-A16-CD81EGFP
# Settings: human, HepG2-A16-CD81EGFP cells; read-out: INHIBITION
# In short: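 Uninfected HepG2-A16-CD81EGFP cells, 3 × 10^3 per well, 1536-well, plated on prespotted compound at 10 μM final, parasite-free screening media added to match infected plates; puromycin 10 μM positive, DMSO 0.5% negative; run in parallel with 48 h PbLuc assay at 37 °C, 5% CO2; viability by CellTiter-Glo luminescence, normalized to controls.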
row,SMILES,cytotoxicity at 10 µM [%]
1,O=C(NC[C@H]1OC[C@@H](NC2COC2)[C@@H]1O)Nc1ccccc1,4.43
2,CC[C@H]1CN(C(=O)c2cccnc2)CC[C@H]1CC(=O)NC1CC1,4.18
3,COC(=O)[C@@H]1CN(C(=O)NC(C)C)CCN1S(=O)(=O)c1ccccc1,2.17
4,CSc1ccc(C(=O)N2CC(=O)N(CC3CC3)CC(O)C2)cc1 (configuration not stated),0.174
5,COc1ccc2c(ccn2CCC(=O)Nc2ccc(C(N)=O)cc2)c1,6.1
6,Cc1cc(N2CCOCC2)nc(N(C)CCO)c1C#N,2.17
7,COc1cn(CC(=O)N2CCC(c3ccccc3)CC2)c(C)cc1=O,1.11
8,O=C(NC1CCN(c2ccc(-c3ccccc3F)nn2)C1)c1ccc[nH]1 (configuration not stated),7.4
9,Cc1csc(C(=O)N2CCC(S(C)(=O)=O)C2)c1 (configuration not stated),-5.21
10,CC(C)NC(=O)N1CCOC2(CNC2)C1,-0.479
11,Cc1ccc(CN2CC3(CCN(S(=O)(=O)c4ccccc4)C3)C2)o1,-2.3
12,O=C([C@H]1CCCO1)N1CCC2(CCCN(CCOc3ccccc3)C2)C1 (some centres not stated),-3.25
13,COc1ccc2c(ccn2CCC(=O)/N=c2\[nH]nc(C3CCCO3)s2)c1 (configuration not stated),-8.07
14,O=C(NCCC1=CCCCC1)C1CCN(c2ccc3nncn3n2)CC1,-2.96
15,CCCc1nc(N2CCC(C)CC2)c2c(n1)c(C)nn2CC,1.64
16,CC(=O)N1CCOCC(Cc2ccc3c(ccn3C(C)=O)c2)C1 (configuration not stated),1.64
17,CC(=O)N1C[C@H](c2cc(O)nc(C)n2)[C@@H](c2ccccc2F)C1,1.65
18,Oc1nc(C2CC2)nc2c1nnn2C1CCN(Cc2ccoc2)CC1,6.01
19,Cn1cnc2ccc(NC(=O)CC3CCN(C4CCCCC4)CC3)cc21,25.9
20,CCn1cc(C(=O)N(C)[C@@H]2CC[C@@H](N3CCCC3)[C@@H]2O)c(C)n1,5.92
21,Cc1nc(C)n(CC(=O)N2CCCC(c3cc4ccccc4cn3)C2)n1 (configuration not stated),-22.1

row,SMILES,cytotoxicity at 10 µM [%]
1,Cc1cc(C)nc(N2CCC(CNC(=O)c3ccccn3)CC2)n1,-18.9
2,CCc1nnc(Nc2cccc(C3CCN(C)CC3)n2)s1,-28.6
3,O=C(c1ccncc1)N1CCCC(c2ncncc2-c2ccncc2)C1 (configuration not stated),-17.2
4,CNc1cc(N2CCC(O)(CNC(=O)c3ccc(C)nc3)C2)ncn1 (configuration not stated),-25.3
5,CC(C)CN1CCC(C(=O)NCCNC(=O)c2ccccc2)CC1,1.22
6,CCc1cccc(CC(=O)NC2CCN(C(=O)NC(C)(C)C)CC2)c1,-4.73
7,Cc1ccc(S(N)(=O)=O)cc1C(=O)NC1CCCC1,1.86
8,CCc1nnc(SCC(=O)Nc2cc(C(C)(C)C)nn2C)[nH]1,7.28
9,O=C1COc2cc(S(=O)(=O)NCCC3=CCCCC3)c(Br)cc2N1,15.7
10,O=C(CCNc1ncccn1)NCCc1ccc(Cl)s1,-3.91
11,O=C(NC1CCCCNC1=O)c1cc2ccccc2[nH]c1=O (configuration not stated),-6.08
12,CCN(Cc1ccco1)C(=O)NCc1nnc2n1CCCCC2,-4.73
13,CC1CCN(CCNC(=O)C2CCN(C(=O)C(C)(C)C)CC2)CC1,6.81
14,CCOC(C)C(=O)N1CCN(S(C)(=O)=O)CC1 (configuration not stated),-5.35
15,O=C(NS(=O)(=O)c1c(Cl)cccc1Cl)c1cccc2c1OCCO2,0.582
16,Cc1cnn(CCNCC(O)c2ccc(S(C)(=O)=O)cc2)c1 (configuration not stated),1.1
17,O=C(Nc1nncs1)c1ccc(-n2cnnn2)cc1,5.25
18,N#Cc1cccc(Cl)c1NCCCc1nc(=O)[nH][nH]1,24.2
19,O=C(Cc1cnn(-c2ccccc2)n1)NC(C1CC1)C1CC1,-9.66
20,Cc1cccc(N2N=C(C(=O)NC(C)CCc3ccco3)CCC2=O)c1 (configuration not stated),-10.1
21,CC(C)CCN(C(=O)c1cccc(NC(N)=O)c1)C1CC1,-6.46

row,SMILES,cytotoxicity at 10 µM [%]
1,CC(SCCS(C)(=O)=O)c1nc(Cc2ccc(F)cc2)no1 (configuration not stated),4.6
2,CCOC(=O)C(CO)NC(=O)CCc1cccc(OC2CCCC2)c1 (configuration not stated),-7.08
3,COCCC(Cc1cccc(Br)c1)C(=O)NCC(N)=O (configuration not stated),9.74
4,CC(C)N(Cc1ccccn1)C(=O)CN(C)C(=O)c1cccs1,2.31
5,CC(C)c1nc(C2CCCN2CCOCC2CC2)no1 (configuration not stated),1.8
6,Cc1csc(N2CCCN(Cc3ccn(C)c(=O)c3)CC2)n1,12.8
7,CSC(CNS(C)(=O)=O)c1cccc(Cl)c1 (configuration not stated),6.27
8,O=S(=O)(C1CC1)N1CCc2c(CN3CCOCC3)cncc2C1,-0.514
9,c1cnc(N2CCc3onc(CN4CCOCC4)c3C2)cn1,14.1
10,CC(=O)N1CCC2(CC1)CN(C(C)C)c1ccc(F)cc12,-110
11,Cc1nc(CN2CCCCC2CCc2ccc(O)cc2)co1 (configuration not stated),2.72
12,CCN(CC)C(=O)C1CCC(=O)N(CCc2cccc(F)c2)C1 (configuration not stated),-4.92
13,CC(C)c1nccc(C2CC(=O)Nc3n[nH]c(C4CCC4)c32)n1 (configuration not stated),-14.6
14,COc1ccc(CN2C[C@@H](CN(C)CCO)[C@@H](CO)C2)cc1Cl,-5.88
15,Cc1cc(CNC(=O)c2ccc(C(C)N3CCCCC3)o2)[nH]n1 (configuration not stated),-12.6
16,CN(Cc1nc(CC2CC2)no1)CC1Cc2ccccc2O1 (configuration not stated),-2.53
17,COCc1cc(NCc2ccccc2OC)ncn1,7.69
18,Cc1cc2[nH]c(=O)oc2cc1S(=O)(=O)N1CCC(N2CCCC2=O)CC1,1.54
19,COc1cccc(C(=O)N(C)C(C)c2c(C)n[nH]c2C)c1OC (configuration not stated),-2.8
20,CC(C)c1nc(CN(C)C(=O)CCNC(=O)c2ccccc2F)no1,4.66
21,CCn1ncnc1C(C)NC(=O)COc1ccc(Cl)cc1Cl (configuration not stated),2.8

row,SMILES,cytotoxicity at 10 µM [%]
1,COc1cccc(CNCc2c(C(C)C)nn(C)c2N(C)C)c1,-7.36
2,Cc1cc(C)n(CC2CN(Cc3ccccn3)CCO2)n1 (configuration not stated),-3.89
3,Cc1ccc(C(=O)NCc2cccnc2N(C)C)o1,-6.86
4,CN(Cc1cc(-c2ccccc2)no1)C1CCCN(c2cccnn2)C1 (configuration not stated),-10.2
5,COCC(=O)N1CCN(Cc2coc(-c3cccc(F)c3)n2)CC1,-7.16
6,Cn1cc(C2CCCN2C(=O)c2ccc(Br)o2)cn1 (configuration not stated),-3.32
7,Cc1cc(C)n(C2CCCN(C(=O)COCC(F)(F)F)C2)n1 (configuration not stated),-4.3
8,Cc1nc2cc(-c3nccn3C)nn2c(N2CCC(O)CC2)c1C,-3.31
9,CN(C)C(=O)N1Cc2ccccc2C2(CCNCC2)C1,1.26
10,Fc1cccnc1N1CCOCC2(CCCN(c3nncs3)C2)C1 (configuration not stated),3.44
11,CCN1CCC2(CC1)CC(NC(=O)N(C)C)c1cc(C)ccc12 (configuration not stated),-13.1
12,O=C(c1ccco1)N1CCN2C[C@H](OCc3cccnc3)C[C@H]2C1,-77
13,O=C1NC2(CCN(Cc3ccsc3)CC2)CC1c1ccncc1 (configuration not stated),4.93
14,CN(C)[C@@H]1CN(C(=O)Cc2ccsc2)[C@@H]2CCCO[C@H]12,3.08
15,O=C1COC2(COCCN(Cc3ccsc3)C2)CN1c1ccoc1 (configuration not stated),-73.5
16,O=C1[C@@H]2CCN(Cc3ccoc3)C[C@@H]2OCCN1Cc1cccnc1,-0.671
17,CCN1CCOCC2(CCCN(C(=O)c3conc3C)C2)C1 (configuration not stated),2.82
18,COCCOCC1(CNCc2cccc(OC)c2)C[C@@H](O)[C@@H](O)C1 (some centres not stated),0.994
19,O=C1CCCC2=Nc3nonc3NC(c3ccccc3Cl)C12 (configuration not stated),18.5
